Here are results for 12 compounds from ChEMBL document CHEMBL1155447 (J Med Chem, 2010).

Molecules are shown by their SMILES. pIC50: −log10 of the molar value.

Assay [1] has as its target T1, Steroid 17-alpha-hydroxylase/17,20 lyase (Homo sapiens, UniProt P05093).
T1 sequence (P05093 whole entry): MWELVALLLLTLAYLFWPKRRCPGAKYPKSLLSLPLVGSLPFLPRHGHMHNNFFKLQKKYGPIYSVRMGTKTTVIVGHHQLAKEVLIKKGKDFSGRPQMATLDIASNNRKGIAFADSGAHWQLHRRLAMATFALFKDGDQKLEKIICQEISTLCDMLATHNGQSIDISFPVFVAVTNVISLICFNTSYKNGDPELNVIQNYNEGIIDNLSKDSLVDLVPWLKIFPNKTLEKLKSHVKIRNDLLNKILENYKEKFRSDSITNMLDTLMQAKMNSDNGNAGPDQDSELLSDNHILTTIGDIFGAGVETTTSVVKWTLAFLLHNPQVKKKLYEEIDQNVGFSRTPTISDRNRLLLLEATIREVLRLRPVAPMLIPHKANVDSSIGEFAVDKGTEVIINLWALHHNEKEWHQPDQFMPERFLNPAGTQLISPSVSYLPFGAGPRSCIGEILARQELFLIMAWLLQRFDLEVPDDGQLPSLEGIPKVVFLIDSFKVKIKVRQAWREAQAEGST
The assay is described as follows: Inhibition of human CYP17 expressed in Escherichia coli at 2.5 uM.

For assay [2], the target named is T2, Aromatase (Homo sapiens, UniProt P11511).
T2 sequence (P11511 whole entry): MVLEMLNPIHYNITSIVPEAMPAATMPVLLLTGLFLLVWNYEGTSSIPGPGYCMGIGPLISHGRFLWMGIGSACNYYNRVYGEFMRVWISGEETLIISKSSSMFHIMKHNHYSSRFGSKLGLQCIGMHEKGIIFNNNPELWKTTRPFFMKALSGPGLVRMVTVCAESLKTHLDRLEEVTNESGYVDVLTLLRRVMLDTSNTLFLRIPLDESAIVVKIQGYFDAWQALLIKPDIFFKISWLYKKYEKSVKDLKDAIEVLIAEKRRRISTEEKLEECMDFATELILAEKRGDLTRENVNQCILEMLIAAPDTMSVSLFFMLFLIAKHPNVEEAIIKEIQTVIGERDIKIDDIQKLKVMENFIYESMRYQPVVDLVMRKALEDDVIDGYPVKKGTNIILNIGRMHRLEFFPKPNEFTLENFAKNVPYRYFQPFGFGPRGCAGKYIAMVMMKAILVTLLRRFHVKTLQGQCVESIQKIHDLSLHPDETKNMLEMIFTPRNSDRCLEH

Assay [3] concerns the target T2, Aromatase. Kind of assay: Inhibition of aromatase from human placental microsomes at 10 uM. Put shortly: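 Human placental microsomes were incubated with 1β[3H]androstenedione (500 nM) as substrate. Aromatization was quantified by measuring the tritiated water formed, and results are reported as % inhibition at 10 μM test concentration. Fadrozole served as the positive control.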

The target of assay [4] is T1, Steroid 17-alpha-hydroxylase/17,20 lyase. The assay is described as follows: Inhibition of human CYP17 expressed in Escherichia coli.

On to `O=c1c2ccccc2oc2ccc(Cn3ccnc3)cc12`, for which, in assay [1], testing at 2.5 µM gave an inhibition of 11%. The compound further showed a pIC50 on Aromatase [2] of 5.10.
Take `O=c1c2ccccc2oc2c(Cn3ccnc3)cc([N+](=O)[O-])cc12`: the negative-log IC50 (pIC50) against Aromatase [2] was 7.28.
On Aromatase [3], `CC(=O)N1CCN(c2ccc(OCC3COC(Cn4ccnc4)(c4ccc(Cl)cc4Cl)O3)cc2)CC1` (stereo not given) [KETOCONAZOLE] gave an inhibition at 10 µM of 17.7%.
Consider `O=c1c2ccccc2oc2cccc(Cn3ccnc3)c12`, for which the pIC50 is 6.06 in assay [4] and 6.82 against Aromatase [2].
In assay [1], `O=c1c2ccccc2sc2c(Cn3ccnc3)ccc([N+](=O)[O-])c12` returned an inhibition at 2.5 µM of 5%. For the same compound, the pIC50 on Aromatase [2] is 7.78.
On the same counts, the results for `c1ccc(Oc2ccccc2Cn2ccnc2)cc1` are 8% and 6.41.
On the same counts, the results for `O=c1c2ccccc2oc2c(Cn3ccnc3)c([N+](=O)[O-])ccc12` are 9% and 5.72.
Regarding `O=c1c2ccccc2sc2c(Cn3ccnc3)cccc12`, in assay [1], the inhibition at 2.5 µM was 28%. On Aromatase [2], this compound had a pIC50 of 8.40.
Taken in the same sequence, the figures for `O=c1c2ccccc2oc2c(Cn3ccnc3)cccc12` were 17% and 7.77.
`O=c1c2cccnc2oc2c(Cn3ccnc3)ccc([N+](=O)[O-])c12`: the negative-log IC50 (pIC50) against Aromatase [2] was 7.00.
Take `O=[N+]([O-])c1ccc(Cn2ccnc2)c(Oc2ccccc2)c1`: on Aromatase [2], the pIC50 was 7.94.
`O=[N+]([O-])c1ccc(Cn2ccnc2)c(Sc2ccccc2)c1`: the inhibition at 2.5 µM in assay [1] stood at 17%. The pIC50 against Aromatase [2] is 8.25.
